Ends that are not written are not given here. Me3 = Me3: trimethyl-lysine (trimethylated lysine)
B2: CYP33 RRM domain (T3-K83), wild type (domain or fragment, human, UniProt Q9UNP9 3-83, looked up)
chain: TTKRVLYVGGLAEEVDDKVLHAAFIPFGDITDIQIPLDYETEKHRGFAFVEFELAEDAAAAIDNMNESELFGRTIRVNLAK
B11: MLL PHD3 (third PHD finger of MLL), wild type (domain or fragment, human, UniProt Q03164 1564-1628, looked up)
chain: AKGNFCPLCDKCYDDDDYESKMMQCGKCDRWVHSKCENLSDEMYEILSNLPESVAYTCVNCTERH

Key:
C-MYC = experiment: Q-RT-PCR of C-MYC expression in HEK293T cells; format: cell-based; conditions: 48 h after transfection, normalized to β2M, vs empty vector
In short: (§1)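 HEK293T cells transfected with Lipofectamine 2000 using pCEP4 empty vector, FLAG-tagged wild-type CYP33 or PPIase-dead CYP33 (R191A/F196A). At 48 h, RNA extracted with Trizol and reverse-transcribed. qPCR run in triplicate. cDNA levels normalized to β2M by the comparative Ct method.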

HOXC8 = experiment: Q-RT-PCR of HOXC8 expression in HEK293T cells; format: cell-based; conditions: 48 h after transfection, normalized to β2M, vs empty vector
In short: as §1

CDKN1B = experiment: Q-RT-PCR of CDKN1B expression in HEK293T cells; format: cell-based; conditions: 48 h after transfection, normalized to β2M, vs empty vector
In short: as §1

HOXA9 = experiment: Q-RT-PCR of HOXA9 expression in HEK293T cells; format: cell-based; conditions: 48 h after transfection, normalized to β2M, vs empty vector
In short: as §1

CDKN1B promoter = experiment: Chromatin immunoprecipitation at CDKN1B promoter in HEK293T cells; format: cell-based; conditions: ChIP, 48 h after transfection, CYP33 overexpression vs empty vector
In short: (§2)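 HEK293T cells transfected with empty vector or pCEP4-CYP33 by lipofectamine, then formalin-fixed at 48 h. Chromatin immunoprecipitated with anti-histone H3, anti-H3K4me3, anti-acetyl-H3 (K9/K14) or IgG control antibodies. Recovered DNA quantified by qPCR at MLL target gene promoters. Fold occupancy normalized to input DNA.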

HOXC8 promoter = experiment: Chromatin immunoprecipitation at HOXC8 promoter in HEK293T cells; format: cell-based; conditions: ChIP, 48 h after transfection, CYP33 overexpression vs empty vector
In short: as §2

[1] = molecular target: B11; experiment: ITC
[2] = molecular target: PHD3−CYP33 RRM complex (PHD3 saturated with CYP33 RRM) (human, UniProt Q03164 1564-1628; Q9UNP9 3-83); experiment: ITC
MLL PHD3 V1617A mutant = MLL PHD3 V1617A mutant (human, UniProt Q03164 1564-1628, V1617A); experiment: ITC
W1594A PHD3 = W1594A PHD3 (Homo sapiens, UniProt Q03164, W1594A); experiment: ITC binding to PHD3 W1594A mutant
PHD3 = conditions: yeast two-hybrid assay, co-immunoprecipitation, and GST pull-down; cited from earlier work
[3] = 15N−1H HSQC structural integrity of mutants; format: physicochemical; conditions: 15N−1H HSQC of mutant vs wild type, 30 °C, pH 6.9
[4] = molecular target: PHD3 (MLL PHD3, wild-type) (Homo sapiens, UniProt Q03164); experiment: ITC binding of H3K4me3 peptide or CYP33 RRM; conditions: CYP33 RRM Ala mutant to wild-type PHD3
[5] = molecular target: B2; experiment: ITC

CYP33 mutant (R191A/F196A)
C-MYC expression (C-MYC): no longer downregulated
HOXC8 expression (HOXC8): no longer downregulated
CDKN1B expression (CDKN1B): no longer downregulated
HOXA9 expression (HOXA9): no longer downregulated

CYP33: Human nuclear Cyclophilin33, full-length; FLAG-tagged wild-type expressed from pCEP4 plasmid in HEK293T cells
H3K4me3 mark (CDKN1B promoter): reduced
H3 acetylation level (K9 and K14) (CDKN1B promoter): reduced
histone H3 density (CDKN1B promoter): increase
C-MYC expression (C-MYC): markedly downregulated
HOXC8 expression (HOXC8): markedly downregulated
H3K4me3 mark (HOXC8 promoter): reduced
histone H3 density (HOXC8 promoter): increase
CDKN1B expression (CDKN1B): markedly downregulated
HOXA9 expression (HOXA9): markedly downregulated

B1: Histone H3 peptide (residues 1-15) trimethylated at K4 (peptide)
peptide: ARTK(Me3)QTARKSTGGKAY
modifications: not fully specified
stoichiometry N [1]: 1
fold increase in Kd against PHD3 alone [2]: ~5.7 fold

B2
fold decrease in affinity against wild-type PHD3 (MLL PHD3 V1617A mutant): ~6.2 fold

B3: CYP33 RRM: RRM domain of CYP33 spanning residues T3−K83 (protein)
chain: TTKRVLYVGGLAEEVDDKVLHAAFIPFGDITDIQIPLDYETEKHRGFAFVEFELAEDAAAAIDNMNESELFGRTIRVNLAK
modifications: left off: GST, end not stated, cleaved
Kd (W1594A PHD3; 25 °C, pH 7.2, CYP33 RRM to W1594A PHD3): 19.6 µM
fold weaker Kd vs wild-type PHD3 (W1594A PHD3; CYP33 RRM to W1594A PHD3): ~1.3 fold
interaction with PHD3 (PHD3): interacts

B4: F49A (protein)
chain: TTKRVLYVGGLAEEVDDKVLHAAFIPFGDITDIQIPLDYETEKHRGAAFVEFELAEDAAAAIDNMNESELFGRTIRVNLAK
modifications: left off: GST, end not stated, cleaved
effect of mutation on structure [3]: without disrupting the structure

B5: R47A (protein)
chain: TTKRVLYVGGLAEEVDDKVLHAAFIPFGDITDIQIPLDYETEKHAGFAFVEFELAEDAAAAIDNMNESELFGRTIRVNLAK
modifications: left off: GST, end not stated, cleaved
interaction with PHD3 [4]: did not abrogate the interaction

B6: K45A (protein)
chain: TTKRVLYVGGLAEEVDDKVLHAAFIPFGDITDIQIPLDYETEAHRGFAFVEFELAEDAAAAIDNMNESELFGRTIRVNLAK
modifications: left off: GST, end not stated, cleaved
interaction with PHD3 [4]: did not abrogate the interaction

B7: L39A (protein)
chain: TTKRVLYVGGLAEEVDDKVLHAAFIPFGDITDIQIPADYETEKHRGFAFVEFELAEDAAAAIDNMNESELFGRTIRVNLAK
modifications: left off: GST, end not stated, cleaved
effect of mutation on structure [3]: without disrupting the structure

B8: MLL PHD3 Y1619A mutant (domain or fragment, human, UniProt Q03164 1564-1628, looked up)
chain: AKGNFCPLCDKCYDDDDYESKMMQCGKCDRWVHSKCENLSDEMYEILSNLPESVAATCVNCTERH
binding result [5]: binds

B9: CYP33 RRM L39A mutant (domain or fragment, human, UniProt Q9UNP9 3-83, looked up)
chain: TTKRVLYVGGLAEEVDDKVLHAAFIPFGDITDIQIPADYETEKHRGFAFVEFELAEDAAAAIDNMNESELFGRTIRVNLAK
fold decrease in affinity against wild-type CYP33 RRM [1]: ~4.3 fold

B10: MLL PHD3 W1594A mutant (domain or fragment, human, UniProt Q03164 1564-1628, looked up)
chain: AKGNFCPLCDKCYDDDDYESKMMQCGKCDRAVHSKCENLSDEMYEILSNLPESVAYTCVNCTERH
Kd [5]: 19.6 µM

B11
Kd [5]: 14.7 µM

B12: CYP33 RRM F49A mutant (domain or fragment, human, UniProt Q9UNP9 3-83, looked up)
chain: TTKRVLYVGGLAEEVDDKVLHAAFIPFGDITDIQIPLDYETEKHRGAAFVEFELAEDAAAAIDNMNESELFGRTIRVNLAK
fold decrease in affinity against wild-type CYP33 RRM [1]: ~14 fold

B13: V1617A: MLL PHD3 with V1617 mutated to alanine (protein)
chain: AKGNFCPLCDKCYDDDDYESKMMQCGKCDRWVHSKCENLSDEMYEILSNLPESAAYTCVNCTERH
modifications: left off: GST, end not stated, cleaved
effect of mutation on structure [3]: does not affect the structural stability of PHD3

B14: Y1619A: MLL PHD3 with Y1619 mutated to alanine (protein)
chain: AKGNFCPLCDKCYDDDDYESKMMQCGKCDRWVHSKCENLSDEMYEILSNLPESVAATCVNCTERH
modifications: left off: GST, end not stated, cleaved
effect of mutation on structure [3]: disruption of the overall fold

Reference: publication PMC2916634 (Biochemistry, 2010)
